Molecules are shown by their SMILES. The source made the active and inactive calls. No cut-off for these calls is given here.

Test [1] concerns HepG2. In words: Cytotoxicity against human HepG2 cells assessed as cell viability at 5 to 100 uM after 24 hrs by MTT assay relative to control. It is filed as functional, cell-based. A digest of the protocol:
(§1)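 HepG2 cells kept in DMEM with 10% FBS and penicillin/streptomycin at 37 °C under 5% CO2. Cells were exposed for 24 h to chalcone analogues at various concentrations, up to 100 µM, and viability was then read by MTT assay.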
(In general: Tetrazolium dyes change colour on reduction, which living cells bring about.)

The test system of the next test is LLC-PK1. In words: Cytotoxicity against porcine LLC-PK1 cells assessed as cell viability after 24 hrs by MTT assay. It is filed as cell-based. Conditions: Sus scrofa, LLC-PK1, 24 h.
Test [2] deals with HepG2. In words: Cytotoxicity against human HepG2 cells assessed as cell viability after 24 hrs by MTT assay. It is filed as functional, cell-based. Conditions: HepG2, 24 h. A digest of the protocol:
as §1

Test [3] concerns HepG2. In words: Induction of apoptosis in human HepG2 cells assessed as progressive condensation at 25 to 50 uM by phase contrast microscopic analysis. It is filed as functional, cell-based.
The subject of test [4] is HepG2. In words: Induction of apoptosis in human HepG2 cells assessed as cell shrinking at 25 to 50 uM by phase contrast microscopic analysis. It is filed as functional, cell-based.
Test [5] concerns HepG2. In words: Induction of apoptosis in human HepG2 cells assessed as early apoptotic cells at 25 uM by annexin V-FITC/propidium iodide staining-based flow cytometric analysis (reference value: 1.9 +/- 0.5%). It is filed as functional. For orientation: A flow cytometer gives signals particle by particle.
Test [6] relates to HepG2. In words: Cytotoxicity against human HepG2 cells assessed as cell viability at 5 to 100 uM after 24 hrs by MTT assay. It is filed as functional. The method, boiled down:
as §1

Test [7] deals with HepG2. In words: Cytotoxicity against human HepG2 cells assessed as cell viability at 100 uM after 24 hrs by MTT assay. It is filed as functional. Conditions: HepG2, 24 h, read-out: GI. The method, boiled down:
as §1

The test system of test [8] is HepG2. In words: Induction of apoptosis in human HepG2 cells assessed as early apoptotic cells at 50 uM by annexin V-FITC/propidium iodide staining-based flow cytometric analysis (reference value: 1.9 +/- 0.5%). It is filed as functional.
In test [9] the test system is HepG2. In words: Induction of apoptosis in human HepG2 cells assessed as increase in Bax/Bcl2 ratio at 25 to 50 uM after 24 hrs by Western blot analysis. It is filed as functional, cell-based. A digest of the protocol:
(§2)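 HepG2 cells were grown in 60 mm dishes and treated at 25 and 50 µM for 24 h. Whole-cell extracts were made in RIPA buffer with 1× protease inhibitor cocktail and 1 mM PMSF. Lysates (20 µg) were run on SDS–PAGE and transferred to PVDF. Blots were probed with epitope-specific antibodies against GAPDH and the target proteins and detected by ECL.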
For orientation: Immunoblotting shows a protein as a band on a membrane.

In test [10] the test system is HepG2. In words: Induction of apoptosis in human HepG2 cells assessed as karyorrhexis at 25 to 50 uM by phase contrast microscopic analysis. It is filed as functional, cell-based.
In test [11] the test system is HepG2. In words: Induction of apoptosis in human HepG2 cells assessed as cleavage of caspase-8 at 25 to 50 uM after 24 hrs by Western blot analysis. It is filed as functional, cell-based. A digest of the protocol: as §2
The test system of test [12] is HepG2. In words: Induction of apoptosis in human HepG2 cells assessed as cleavage of caspase-9 at 25 to 50 uM after 24 hrs by Western blot analysis. It is filed as functional, cell-based. A digest of the protocol: as §2
Test [13] relates to HepG2. In words: Induction of apoptosis in human HepG2 cells assessed as cleavage of PARP at 25 to 50 uM after 24 hrs by Western blot analysis. It is filed as functional, cell-based. The method, boiled down: as §2
Test [14] relates to HepG2. In words: Cytotoxicity against human HepG2 cells assessed as cell viability at 50 uM after 24 hrs by MTT assay. It is filed as functional. Conditions: HepG2, 24 h, read-out: GI. The method, boiled down: as §1
Test [15] relates to HepG2. In words: Induction of apoptosis in human HepG2 cells assessed as cleavage of caspase-3 at 25 to 50 uM after 24 hrs by Western blot analysis. It is filed as functional, cell-based. A digest of the protocol: as §2

For the compound `CCn1c2ccccc2c2cc(/C=C/C(=O)c3ccc(OC)c(OC)c3)ccc21`, in the test on HepG2 [1], the “growth inhibition (GI)” value was “inactive”.

What is called IC50 is the point on the concentration scale where inhibition reaches its midpoint. Consider `COc1cccc(C(=O)/C=C/c2cc(OC)c(Br)c(OC)c2)c1`, for which the half-maximal inhibitory concentration (IC50) turned out to be 83 µM with LLC-PK1 and 26 µM with HepG2 [2]. For the same compound, the outcome in the test on HepG2 [3], in the test with HepG2 [4], in the test on HepG2 [9], with HepG2 [10], in the test with HepG2 [11] and with HepG2 [13] was Active. For the same compound, in the test with HepG2 [15], the outcome was Active. The Activity with HepG2 [5] is reported as 8.5%; in the test with HepG2 [8], 31.2%. In the test with HepG2 [6], the “growth inhibition (GI)” value is greater than 50%. Further, the inhibition of growth at 100 µM with HepG2 [7] is 98%. The result in the test on HepG2 [12] was inactive. In addition, the inhibition of growth at 50 µM with HepG2 [14] is no more than 91%.

`O=C(/C=C/c1ccc2ccccc2c1)c1ccc(Br)cc1`: the “growth inhibition (GI)” value in the test on HepG2 [1] was “inactive”.

Regarding `COc1cc(/C=C/C(=O)c2ccc(Br)cc2)cc(OC)c1Br`, the “growth inhibition (GI)” value with HepG2 [6] is on record as greater than 50%.

Consider `CCn1c2ccccc2c2cc(/C=C/C(=O)c3ccc(Cl)cc3)ccc21`, for which the “growth inhibition (GI)” value in the test with HepG2 [1] was “inactive”.

Take `O=C(/C=C/c1ccc(-c2ccccc2)cc1)c1ccc(Cl)cc1`: the “growth inhibition (GI)” value in the test on HepG2 [1] was “inactive”.

Take `O=C(/C=C/c1ccc2ccccc2c1)c1ccc(Cl)cc1`: the “growth inhibition (GI)” value in the test with HepG2 [1] was “inactive”.

Turning to `COc1ccc(C(=O)/C=C/c2ccc(-c3ccccc3)cc2)cc1OC`, in the test on HepG2 [1], the “growth inhibition (GI)” value is “inactive”.

The values are drawn from ChEMBL document CHEMBL3739254, “Synthesis of apoptotic chalcone analogues in HepG2 human hepatocellular carcinoma cells” (Bioorg Med Chem Lett, 2015).
